Source: ChEMBL document CHEMBL1212773, “Transfer of plasmid-mediated CTX-M-9 from Salmonella enterica serotype Virchow to Enterobacteriaceae in human flora-associated rats treated with cefixime” (2010)
≈ marks a conversion by molar mass, not a printed value.

Legend:
Type in all cases: functional
[1] = tested on: Escherichia coli; assay: Antimicrobial activity against Escherichia coli J5 transconjugants expressing beta lactamase CTX-M-9 isolated from human flora associated C3H rat infected with Salmonella enterica serotype Virchow by Etest method
How it was run: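 Etest MICs on Müller-Hinton agar, in μg/ml, with ATCC 25922 as QC. E. coli J5 transconjugants were isolated from feces of HFA C3H rats inoculated intragastrically with 8 log10 CFU J5, then Virchow donor 2 h later, and given sterile water by gavage instead of antibiotic. Isolates were selected on Drigalski agar with 250 μg/ml rifampin and 4 μg/ml cefixime and confirmed as J5 carrying blaCTX-M-9 by PCR/PFGE.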

[2] = tested on: Salmonella enterica; assay: Antimicrobial activity against Salmonella enterica serotype Virchow 3464b by Etest method
How it was run: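 MIC determined by Etest strips on Müller-Hinton agar; E. coli ATCC 25922 used as the quality-control strain. Donor strain grown aerobically in brain heart infusion. Susceptible/resistant categories assigned from CLSI clinical breakpoints or EUCAST epidemiological cutoffs for cefotaxime, ceftazidime, ceftiofur, cefoxitin and cefuroxime. MICs expressed in μg/ml.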

[3] = tested on: Escherichia coli; assay: Antimicrobial activity against Escherichia coli ATCC 25922 by Etest method
How it was run: (§1)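 MICs read from Etest strips on Müller-Hinton agar, in μg/ml. E. coli ATCC 25922 served as the QC strain. Susceptible or resistant calls followed CLSI clinical breakpoints or EUCAST epidemiological cutoffs for cefotaxime, ceftazidime, ceftiofur, cefoxitin and cefuroxime.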

[4] = tested on: Escherichia coli; assay: Antimicrobial activity against Escherichia coli J5 by Etest method; how it was run: as §1
[5] = tested on: Escherichia coli; assay: Antimicrobial activity against Escherichia coli J5 transconjugants expressing beta lactamase CTX-M-9 isolated from human flora associated C3H rat infected with Salmonella enterica serotype Virchow and treated with Cefixime-cluvulanic acid by Etest method
[6] = tested on: Escherichia coli; assay: Antimicrobial activity against Escherichia coli J5 transconjugants expressing beta lactamase CTX-M-9 isolated from human flora associated C3H rat infected with Salmonella enterica serotype Virchow and treated with Cefixime by Etest method
How it was run: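 Etest MICs on Müller-Hinton agar, in μg/ml, with ATCC 25922 as QC. Isolates were fecal E. coli J5 transconjugants from human flora-associated C3H rats coinoculated orally with 8 log10 CFU J5, then Virchow donor, and gavaged with cefixime 4 mg/kg twice daily for 8 days. Isolates were picked on Drigalski agar with 250 μg/ml rifampin plus 4 μg/ml cefixime and confirmed by PCR/PFGE and blaCTX-M-9 PCR.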

| Compound | MIC [1] | MIC [2] | MIC [3] | MIC [4] | MIC [5] | MIC [6] |
| --- | --- | --- | --- | --- | --- | --- |
| CC1(C)S[C@@H]2[C@H](NC(=O)[C@H](N)c3ccccc3)C(=O)N2[C@H]1C(=O)O [AMPICILLIN] | 16 µg/mL (≈ 45.8 µM) | 128 µg/mL (≈ 366 µM) | 4 µg/mL (≈ 11.4 µM) | 4 µg/mL (≈ 11.4 µM) | 16 µg/mL (≈ 45.8 µM) | 16 µg/mL (≈ 45.8 µM) |
| C=CC1=C(C(=O)O)N2C(=O)[C@@H](NC(=O)/C(=N\OCC(=O)O)c3csc(N)n3)[C@H]2SC1 [CEFIXIME] | 8 µg/mL (≈ 17.6 µM) | 8 µg/mL (≈ 17.6 µM) | 0.125 µg/mL (≈ 0.276 µM) | 0.125 µg/mL (≈ 0.276 µM) | 8 µg/mL (≈ 17.6 µM) | 8 µg/mL (≈ 17.6 µM) |
| CO/N=C(\C(=O)N[C@@H]1C(=O)N2C(C(=O)O)=C(COC(C)=O)CS[C@H]12)c1csc(N)n1 [CEFOTAXIME] | 0.5 µg/mL (≈ 1.1 µM) | > 8 µg/mL | 0.03 µg/mL (≈ 0.0659 µM) | 0.03 µg/mL (≈ 0.0659 µM) | 0.5 µg/mL (≈ 1.1 µM) | 0.5 µg/mL (≈ 1.1 µM) |
| CO[C@@]1(NC(=O)Cc2cccs2)C(=O)N2C(C(=O)O)=C(COC(N)=O)CS[C@@H]21 [CEFOXITIN] | 8 µg/mL (≈ 18.7 µM) | 16 µg/mL (≈ 37.4 µM) | 4 µg/mL (≈ 9.36 µM) | 4 µg/mL (≈ 9.36 µM) | 16 µg/mL (≈ 37.4 µM) | 16 µg/mL (≈ 37.4 µM) |
| CC(C)(O/N=C(\C(=O)N[C@@H]1C(=O)N2C(C(=O)[O-])=C(C[n+]3ccccc3)CS[C@H]12)c1csc(N)n1)C(=O)O [CEFTAZIDIME] | 1 µg/mL (≈ 1.83 µM) | 8 µg/mL (≈ 14.6 µM) | 0.125 µg/mL (≈ 0.229 µM) | 0.125 µg/mL (≈ 0.229 µM) | 1 µg/mL (≈ 1.83 µM) | 1 µg/mL (≈ 1.83 µM) |
| CO/N=C(\C(=O)N[C@@H]1C(=O)N2C(C(=O)O)=C(CSC(=O)c3ccco3)CS[C@H]12)c1csc(N)n1 [CEFTIOFUR] | 1 µg/mL (≈ 1.91 µM) | > 8 µg/mL | 0.25 µg/mL (≈ 0.477 µM) | 0.25 µg/mL (≈ 0.477 µM) | 1 µg/mL (≈ 1.91 µM) | 1 µg/mL (≈ 1.91 µM) |
| CO/N=C(\C(=O)N[C@@H]1C(=O)N2C(C(=O)O)=C(COC(N)=O)CS[C@H]12)c1ccco1 [CEFUROXIME] | 16 µg/mL (≈ 37.7 µM) | > 32 µg/mL | 2 µg/mL (≈ 4.71 µM) | 2 µg/mL (≈ 4.71 µM) | 16 µg/mL (≈ 37.7 µM) | 8 µg/mL (≈ 18.9 µM) |
| CCn1cc(C(=O)O)c(=O)c2ccc(C)nc21 [NALIDIXIC ACID] | 4 µg/mL (≈ 17.2 µM) | 256 µg/mL (≈ 1100 µM) | 4 µg/mL (≈ 17.2 µM) | 4 µg/mL (≈ 17.2 µM) | 4 µg/mL (≈ 17.2 µM) | 4 µg/mL (≈ 17.2 µM) |
| CO[C@H]1/C=C/O[C@@]2(C)Oc3c(C)c(O)c4c(O)c(c(/C=N/N5CCN(C)CC5)c(O)c4c3C2=O)NC(=O)/C(C)=C\C=C\[C@H](C)[C@H](O)[C@@H](C)[C@@H](O)[C@@H](C)[C@H](OC(C)=O)[C@@H]1C [RIFAMPIN] | > 512 µg/mL | 4 µg/mL (≈ 4.86 µM) | 4 µg/mL (≈ 4.86 µM) | > 512 µg/mL | > 512 µg/mL | > 512 µg/mL |
| CN[C@@H]1[C@H](O[C@H]2[C@H](O[C@H]3[C@H](O)[C@@H](O)[C@H](N=C(N)N)[C@@H](O)[C@@H]3N=C(N)N)O[C@@H](C)[C@]2(O)C=O)O[C@@H](CO)[C@H](O)[C@H]1O [STREPTOMYCIN] | 2 µg/mL (≈ 3.44 µM) | 128 µg/mL (≈ 220 µM) | 2 µg/mL (≈ 3.44 µM) | 2 µg/mL (≈ 3.44 µM) | 2 µg/mL (≈ 3.44 µM) | 2 µg/mL (≈ 3.44 µM) |
| Cc1cc(NS(=O)(=O)c2ccc(N)cc2)no1 [SULFAMETHOXAZOLE] | 4 µg/mL (≈ 15.8 µM) | > 512 µg/mL | 8 µg/mL (≈ 31.6 µM) | 8 µg/mL (≈ 31.6 µM) | 4 µg/mL (≈ 15.8 µM) | 4 µg/mL (≈ 15.8 µM) |
| CN(C)[C@@H]1C(O)=C(C(N)=O)C(=O)[C@@]2(O)C(O)=C3C(=O)c4c(O)cccc4[C@@](C)(O)[C@H]3C[C@@H]12 [TETRACYCLINE] | 2 µg/mL (≈ 4.5 µM) | 64 µg/mL (≈ 144 µM) | 1 µg/mL (≈ 2.25 µM) | 1 µg/mL (≈ 2.25 µM) | 4 µg/mL (≈ 9 µM) | 2 µg/mL (≈ 4.5 µM) |
| COc1cc(Cc2cnc(N)nc2N)cc(OC)c1OC [TRIMETHOPRIM] | 0.5 µg/mL (≈ 1.72 µM) | > 64 µg/mL | 0.5 µg/mL (≈ 1.72 µM) | 0.5 µg/mL (≈ 1.72 µM) | 1 µg/mL (≈ 3.44 µM) | 0.5 µg/mL (≈ 1.72 µM) |
